This note sets out measurements from ChEMBL document CHEMBL1156146 (Bioorg Med Chem Lett, 2009).

Usually IC50 stands for the point on the concentration scale where inhibition reaches its midpoint. By ED50 is commonly meant the dose that gives a 50% effect, or the effect in half of the subjects.

One data set deals with T1, 5-lipoxygenase (Solanum tuberosum, UniProt O49150).
T1 sequence (O49150 whole entry): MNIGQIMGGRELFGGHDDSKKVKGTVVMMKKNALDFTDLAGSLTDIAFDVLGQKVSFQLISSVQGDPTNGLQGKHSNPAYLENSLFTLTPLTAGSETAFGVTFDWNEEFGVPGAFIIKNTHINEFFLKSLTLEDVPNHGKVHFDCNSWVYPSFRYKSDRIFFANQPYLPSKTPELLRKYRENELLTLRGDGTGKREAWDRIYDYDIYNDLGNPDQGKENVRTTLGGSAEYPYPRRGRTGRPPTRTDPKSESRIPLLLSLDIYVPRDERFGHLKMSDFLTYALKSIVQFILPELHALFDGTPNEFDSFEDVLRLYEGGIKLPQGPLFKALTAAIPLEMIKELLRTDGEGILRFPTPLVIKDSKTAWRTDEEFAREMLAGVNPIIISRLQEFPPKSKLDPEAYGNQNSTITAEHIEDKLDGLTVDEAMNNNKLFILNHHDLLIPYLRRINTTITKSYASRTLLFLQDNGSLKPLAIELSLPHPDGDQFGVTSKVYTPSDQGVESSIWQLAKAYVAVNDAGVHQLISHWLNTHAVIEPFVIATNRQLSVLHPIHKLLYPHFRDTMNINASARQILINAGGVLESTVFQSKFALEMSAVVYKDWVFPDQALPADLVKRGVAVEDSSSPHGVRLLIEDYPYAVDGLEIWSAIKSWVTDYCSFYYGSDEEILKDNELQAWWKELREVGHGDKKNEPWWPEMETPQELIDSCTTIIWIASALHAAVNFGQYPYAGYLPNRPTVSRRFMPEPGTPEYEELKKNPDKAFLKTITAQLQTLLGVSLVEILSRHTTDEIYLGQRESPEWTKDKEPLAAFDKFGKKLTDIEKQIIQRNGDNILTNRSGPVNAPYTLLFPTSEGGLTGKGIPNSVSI
Kind of data set: Inhibition of potato 5-LOX after 5 mins by enzyme immuno assay. A digest of the protocol: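 Potato 5-LOX inhibition measured with a LOX assay kit. IC50 is the mean of two determinations, deviation from the mean <10%.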

Data set [1] has as its system Rattus norvegicus. Kind of data set: Antiinflammatory activity against assessed as inhibition of carrageenan-induced foot paw edema in po dosed rat after 3 hrs. The data set is classed as functional. The procedure, abridged: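 Oral dosing; edema induced by carrageenan in rat paw and measured 3 h after administration. ED50 (µmol/kg) derived from the dose–response.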
(In the carrageenan paw model, swelling and tenderness develop within hours.)

Data set [2] addresses T2, Prostaglandin G/H synthase 2 (Homo sapiens, UniProt P35354).
T2 sequence (P35354 whole entry): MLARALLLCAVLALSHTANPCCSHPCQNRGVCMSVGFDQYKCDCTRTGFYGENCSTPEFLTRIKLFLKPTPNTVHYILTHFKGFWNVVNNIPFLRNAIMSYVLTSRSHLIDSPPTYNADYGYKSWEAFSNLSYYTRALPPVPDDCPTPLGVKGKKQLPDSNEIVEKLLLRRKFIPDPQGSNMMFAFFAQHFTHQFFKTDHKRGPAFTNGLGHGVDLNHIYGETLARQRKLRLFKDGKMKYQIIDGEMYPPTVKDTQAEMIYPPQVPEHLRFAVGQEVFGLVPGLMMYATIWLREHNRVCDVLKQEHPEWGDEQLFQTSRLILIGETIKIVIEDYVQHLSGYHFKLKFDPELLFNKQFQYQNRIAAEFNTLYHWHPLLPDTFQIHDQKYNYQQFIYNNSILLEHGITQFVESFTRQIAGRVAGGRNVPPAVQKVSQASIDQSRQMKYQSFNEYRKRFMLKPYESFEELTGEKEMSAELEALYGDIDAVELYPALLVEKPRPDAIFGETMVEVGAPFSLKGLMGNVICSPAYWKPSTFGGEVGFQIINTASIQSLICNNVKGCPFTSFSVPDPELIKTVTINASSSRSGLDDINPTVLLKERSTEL
Kind of data set: Inhibition of human recombinant COX-2 by enzyme immuno assay.

Data set [3] concerns Rattus norvegicus. Kind of data set: Gastrointestinal toxicity in rat assessed ulcer index at 1.38 mmol/kg, po after 6 hrs relative to aspirin. To be noted: in vivo. The data set is classed as organism-based. A digest of the protocol: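 Rats fasted 24 h (water allowed) and dosed orally at 1.38 mmol/kg as a suspension in 1% methylcellulose. Killed 6 h later; stomachs opened along greater curvature, rinsed, and lesions measured by magnifier. Lesions up to 1 mm rated 1, 1–2 mm rated 2, >2 mm rated by length in mm. UI is summed lesion length per stomach averaged over n = 4; mean ± SEM.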

The target of data set [4] is Prostaglandin G/H synthase 1 (Ovis aries) (UniProt P05979). Kind of data set: Inhibition of ovine COX-1 by enzyme immuno assay.
Data set [5] has as its system Rattus norvegicus. Kind of data set: Ratio of compound ED50 to aspirin ED50 for inhibition of carrageenan-induced foot paw edema in po dosed rat after 3 hrs. The data set is classed as functional.
A short description of data set [6]: Selectivity index, ratio of IC50 for ovine COX-1 to IC50 for human recombinant COX-2.
In data set [7] the test system is Rattus norvegicus. Kind of data set: Ratio of compound ED50 to ibuprofen ED50 for inhibition of carrageenan-induced foot paw edema in po dosed rat after 3 hrs. The data set is classed as functional. A digest of the protocol: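 Carrageenan-induced paw edema in rats, test compound given orally. […] The ratio compares the compound ED50 with the ibuprofen ED50 from this model.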

Calls of active or inactive are those of the source. The calls are words filed in the database; no cut-off is given here.

In the case of `O=C(O)c1cc(-c2ccn(C(F)F)c(=O)c2)ccc1O`, the IC50 turned out to be 0.37 µM against 5-lipoxygenase, 0.98 µM in data set [2] and 15.4 µM in data set [4]. In the data set on Rattus norvegicus [1], the ED50 came out at 434 µmol/kg. This compound also displayed a UI in the data set with Rattus norvegicus [3] of 0. The “Ratio ED50” value in the data set on Rattus norvegicus [5] turned out to be 1.6. The Ratio IC50 in data set [6] is above 15.
Regarding `CC(=O)Oc1ccccc1C(=O)O` [ASPIRIN], in the data set on Rattus norvegicus [1], the 50% effective dose (ED50) was found to be 716 µmol/kg. This compound registered a UI in the data set with Rattus norvegicus [3] of 57.4.
With `O=C(O)/C=C/c1ccc(O)c(O)c1` [CAFFEIC ACID], it took 4 µM to reach half-maximal inhibition against 5-lipoxygenase (IC50).
For the compound `CC(=O)NS(=O)(=O)c1ccc(-c2ccn(C(F)F)c(=O)c2)cc1C(=O)O`, the IC50 at 5-lipoxygenase was 0.32 µM; in data set [2], 17.6 µM; in data set [4] it was above 100 µM. Also, the ED50 result in the data set on Rattus norvegicus [1] is “inactive”. In addition, the Ratio IC50 in data set [6] was above 5.
Take `O=C(O)c1ccc(-c2ccn(C(F)F)c(=O)c2)cc1O`: the values for the IC50 (on 5-lipoxygenase; in data set [2]; in data set [4]) were 4.7 µM, 4.4 µM and above 100 µM, respectively. For the same compound, the ED50 in the data set with Rattus norvegicus [1] was 497 µmol/kg. In the data set with Rattus norvegicus [3], the UI is listed as 0. Moreover, in the data set on Rattus norvegicus [5], the “Ratio ED50” value came to 1.4. For the same compound, in data set [6], the Ratio IC50 is above 22.
Consider `O=C(O)c1cc(-c2ccc(F)cc2F)ccc1O` [DIFLUNISAL], for which the median effective dose (ED50) in the data set on Rattus norvegicus [1] stood at 68 µmol/kg.
As to `CC(=O)NS(=O)(=O)c1cc(-c2ccn(C(F)F)c(=O)c2)ccc1C(=O)O`, the IC50 was 0.28 µM against 5-lipoxygenase, 2.6 µM in data set [2] and above 100 µM in data set [4]. In the data set with Rattus norvegicus [1], the ED50 worked out at 258 µmol/kg. Moreover, the “Ratio ED50” value in the data set with Rattus norvegicus [5] is reported as 2.8; in the data set on Rattus norvegicus [7] it was 1.3. Moreover, the Ratio IC50 in data set [6] was above 38.
